Here are results for 12 compounds from ChEMBL document CHEMBL1134327, “Design, synthesis, and pharmacological evaluation of thapsigargin analogues for targeting apoptosis to prostatic cancer cells” (2001).

The nature of test [1]: Loss of clonogenic survival of human prostate cancer TSU-Pr1 cells. It is filed as functional. To be noted: read-out: LC50 (the source's name). Put shortly: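 TSU-Pr1 human prostatic cancer cells treated with each analogue. Clonogenic survival compared with untreated controls. Value reported as LC50 (µM), the concentration producing 50% loss of clonogenic survival.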
The species entered for test [2] is Oryctolagus cuniculus. Kind of test: Inhibition of rabbit skeletal muscle sarcoplasmic and endoplasmic reticulum [Ca(2+)]-dependent ATPases(SERCA) activity. Put shortly:
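Rabbit skeletal-muscle SR microsomes were prepared by differential centrifugation with a 0.6 M KCl wash. Buffer was pH 7.5 Tris with KCl, MgCl2, EGTA/CaCl2 and A23187. Doses were in nmol/mg SR protein. Activity is % of uninhibited control in triplicate, corrected for residual Ca²⁺-independent ATPase.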

Test [3] can be described thus: Increase in cytosolic [Ca2+] concentration in TSU-Pr1 cells at given effective cytotoxic concentration. It is filed as functional, Homo sapiens.
Test [4] in a line: Loss of clonogenic survival of human prostate cancer TSU-Pr1 cells relative to TG was determined. It is filed as functional.
Test [5] is filed under the species Oryctolagus cuniculus. Kind of test: Inhibition of rabbit skeletal muscle SERCA activity relative to TG.

“And” between values parts separate entries of the source, which are not always exact repeats. Identical values can stand only once. A value given as a limit tells only on which side of the number the result lay.

As to `C/C=C(/C)C(=O)O[C@H]1C(C)=C2[C@H]([C@@H]1OC(=O)CCCCCCC)[C@@](C)(OC(C)=O)C[C@H](OC(=O)CCCCCNC(=O)[C@@H](N)CC(C)C)[C@@]1(O)[C@H]2OC(=O)[C@@]1(C)O`, in test [1], the CC50 is above 20000 nM. This compound also yielded an ID50 (nM (mg SR protein)-1) in the test filed under Oryctolagus cuniculus [2] of 3840. Moreover, the Activity in test [3] is 84 nM and 40 nM; in test [4], above 667; in the test filed under Oryctolagus cuniculus [5] it was 287.

In the case of `C/C=C(/C)C(=O)O[C@H]1C(C)=C2[C@H]([C@@H]1OC(=O)CCCCCCC)[C@@](C)(OC(C)=O)C[C@H](OC(=O)CCCCCCCCCCCNC(=O)[C@@H](N)CC(C)C)[C@@]1(O)[C@H]2OC(=O)[C@@]1(C)O`, the CC50 in test [1] is 30 nM. Moreover, the ID50 (nM (mg SR protein)-1) in the test listed under Oryctolagus cuniculus [2] was 45. Also, the results for the Activity (in test [3]; in test [4]; in the test filed under Oryctolagus cuniculus [5]) were 414 nM, 1 and 3.4, respectively. Also, the “[Ca2+]” value in test [3] came to 173 nM.

Take `C/C=C(/C)C(=O)O[C@H]1C(C)=C2[C@H]([C@@H]1OC(=O)CCCCCCC)[C@@](C)(OC(C)=O)C[C@H](OC(=O)CCCCCCCN)[C@@]1(O)[C@H]2OC(=O)[C@@]1(C)O`: the CC50 in test [1] stood at 3850 nM. This compound also gave an ID50 (nM (mg SR protein)-1) in the test filed under Oryctolagus cuniculus [2] of 223. For the same compound, the values for the Activity (in test [3]; in test [4]; in the test listed under Oryctolagus cuniculus [5]) were 217 nM, 128 and 17, respectively.

For the compound `C/C=C(/C)C(=O)O[C@H]1C(C)=C2[C@H]([C@@H]1OC(=O)CCCCCCC)[C@@](C)(OC(C)=O)C[C@H](OC(=O)CCCCCCN)[C@@]1(O)[C@H]2OC(=O)[C@@]1(C)O`, in test [1], the CC50 amounted to 10900 nM. The ID50 (nM (mg SR protein)-1) in the test listed under Oryctolagus cuniculus [2] is 1210. Further, the Activity in test [3] turned out to be 209 nM; in test [4] it was 364; in the test filed under Oryctolagus cuniculus [5] it was 90.

For the compound `C/C=C(/C)C(=O)O[C@H]1C(C)=C2[C@H]([C@@H]1OC(=O)CCCCCCC)[C@@](C)(OC(C)=O)C[C@H](OC(=O)CCCCCCCCCCCNC(=O)[C@@H](N)Cc1ccccc1)[C@@]1(O)[C@H]2OC(=O)[C@@]1(C)O`, the CC50 in test [1] was found to be 210 nM. Also, the Activity in test [3] is 446 nM and 406 nM; in test [4], 7.

For `C/C=C(/C)C(=O)O[C@H]1C(C)=C2[C@H]([C@@H]1OC(=O)CCCCCCC)[C@@](C)(OC(C)=O)C[C@H](OC(=O)CCCCCCCCCCN)[C@@]1(O)[C@H]2OC(=O)[C@@]1(C)O`, in test [1], the CC50 was determined as 750 nM. This compound also showed an ID50 (nM (mg SR protein)-1) in the test listed under Oryctolagus cuniculus [2] of 40. In addition, the Activity was 420 nM and 242 nM in test [3]; 25 in test [4]; 3 in the test filed under Oryctolagus cuniculus [5].

`C/C=C(/C)C(=O)O[C@H]1C(C)=C2[C@H]([C@@H]1OC(=O)CCCCCCC)[C@@](C)(OC(C)=O)C[C@H](OC(=O)CCCCCN)[C@@]1(O)[C@H]2OC(=O)[C@@]1(C)O`: the CC50 in test [1] was above 20000 nM. For the same compound, the ID50 (nM (mg SR protein)-1) in the test listed under Oryctolagus cuniculus [2] is 1330. Also, the Activity in test [3] was 284 nM; in test [4], above 667; in the test listed under Oryctolagus cuniculus [5] it was 99.

On to `C/C=C(/C)C(=O)O[C@H]1C(C)=C2[C@H]([C@@H]1OC(=O)CCCCCCC)[C@@](C)(OC(C)=O)C[C@H](OC(=O)CCCCCCCCCCCNC(=O)[C@@H](N)CO)[C@@]1(O)[C@H]2OC(=O)[C@@]1(C)O`, for which the CC50 in test [1] was 890 nM. Further, in the test listed under Oryctolagus cuniculus [2], the ID50 (nM (mg SR protein)-1) amounted to 10.3. Moreover, the Activity in test [4] is 30; in the test filed under Oryctolagus cuniculus [5], 0.8.

With `C/C=C(/C)C(=O)O[C@H]1C(C)=C2[C@H]([C@@H]1OC(=O)CCCCCCC)[C@@](C)(OC(C)=O)C[C@H](OC(=O)CCCCCCCCCCCNC(=O)[C@H](C)N)[C@@]1(O)[C@H]2OC(=O)[C@@]1(C)O`, in test [1], the CC50 worked out at 280 nM. Besides, in the test listed under Oryctolagus cuniculus [2], the ID50 (nM (mg SR protein)-1) is 16.5. Besides, the Activity was 410 nM and 338 nM in test [3]; 9.3 in test [4]; 1.2 in the test listed under Oryctolagus cuniculus [5].

For the compound `C/C=C(/C)C(=O)O[C@H]1C(C)=C2[C@H]([C@@H]1OC(=O)CCCCCCC)[C@@](C)(OC(C)=O)C[C@H](OC(=O)CCc1ccc(NC(=O)[C@@H](N)CC(C)C)cc1)[C@@]1(O)[C@H]2OC(=O)[C@@]1(C)O`, the CC50 in test [1] was found to be 880 nM. The ID50 (nM (mg SR protein)-1) in the test listed under Oryctolagus cuniculus [2] turned out to be 466. Moreover, the Activity in test [4] was 29; in the test listed under Oryctolagus cuniculus [5], 35.

As for `C/C=C(/C)C(=O)O[C@H]1C(C)=C2[C@H]([C@@H]1OC(=O)CCCCCCC)[C@@](C)(OC(C)=O)C[C@H](OC(=O)CCCCCCCCCCCN)[C@@]1(O)[C@H]2OC(=O)[C@@]1(C)O`, the CC50 in test [1] came out at 1160 nM. Besides, the ID50 (nM (mg SR protein)-1) in the test listed under Oryctolagus cuniculus [2] was found to be 35. Besides, the Activity was 369 nM and 235 nM in test [3]; 39 in test [4]; 2.6 in the test listed under Oryctolagus cuniculus [5].

In the case of `C/C=C(/C)C(=O)O[C@H]1C(C)=C2[C@H]([C@@H]1OC(=O)CCCCCCC)[C@@](C)(OC(C)=O)C[C@H](OC(=O)CCC)[C@@]1(O)[C@H]2OC(=O)[C@@]1(C)O` [THAPSIGARGIN], the CC50 in test [1] is 30 nM. For the same compound, the ID50 (nM (mg SR protein)-1) in the test filed under Oryctolagus cuniculus [2] stood at 13.4. Moreover, the Activity (in test [4]; in the test filed under Oryctolagus cuniculus [5]) was 1 throughout.
